IC50 data for ten molecules are collected here from ChEMBL document CHEMBL3233000, “Cytotoxic ent-kaurane diterpenoids from Isodon wikstroemioides” (J Nat Prod, 2014).

Type in all cases: functional, cell-based
The subject of one test is RAW264.7. Briefly: Inhibition of nitric oxide production in LPS-stimulated mouse RAW264.7 cells after 18 hrs by griess reagent based plate reader analysis. As to conditions: RAW264.7, 18 h. Put shortly:
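RAW264.7 macrophages seeded at 2 × 10^5 cells/well. Treated with serial dilutions (top concentration 25 μM), then stimulated with LPS 1 μg/mL for 18 h. Supernatant NO measured with Griess reagents, absorbance 550 nm. MG-132 was the positive control. Viability was checked in parallel by MTT (595 nm) to exclude cytotoxic interference.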

Another test has as its system HL-60. Briefly: Cytotoxicity against human HL60 cells assessed as growth inhibition after 48 hrs by MTS assay. As to conditions: HL-60, 48 h. The gist of the method: (§1)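 Cell lines from ATCC, grown in RPMI-1640 or DMEM with 10% FBS at 37 °C, 5% CO2. Cells seeded, incubated 12 h at 37 °C, then screened at 40 μM for 48 h with MTS read-out. Where growth inhibition reached 50%, retested at 0.064, 0.32, 1.6, 8 and 40 μM in triplicate. Cisplatin and paclitaxel were positive controls. IC50 by Reed and Muench method.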

A further test concerns MCF7. Briefly: Cytotoxicity against human MCF7 cells assessed as growth inhibition after 48 hrs by MTS assay. As to conditions: MCF7, 48 h. The gist of the method:
as §1

For the next test, the system named is A549. The test can be described thus: Cytotoxicity against human A549 cells assessed as growth inhibition after 48 hrs by MTS assay. As to conditions: A549, 48 h. The gist of the method: as §1
A further test relates to SW480. The test can be described thus: Cytotoxicity against human SW480 cells assessed as growth inhibition after 48 hrs by MTS assay. As to conditions: SW480, 48 h. Put shortly: as §1
The subject of a further test is SMMC-7721. Briefly: Cytotoxicity against human SMMC7721 cells assessed as growth inhibition after 48 hrs by MTS assay. The settings on record: SMMC-7721, 48 h. The gist of the method: as §1

In the case of `C=C1C(=O)[C@@]23[C@H](O)C[C@@H]4[C@@](C)(COC(C)=O)CCC[C@@]4(C)[C@@H]2C[C@H](O)[C@@H]1[C@H]3O` [ALBOPILOSIN A], the IC50 in the test on RAW264.7 amounted to 1.9 µM; with HL-60, 2 µM; in the test with MCF7 it was 1.7 µM; in the test with A549, 3.2 µM; in the test on SW480, 0.9 µM; in the test on SMMC-7721 it was 1.4 µM.

Regarding `C=C1C(=O)[C@]23C[C@H]1[C@@H](O)C[C@H]2[C@]1(C)CCC[C@](C)(CO)[C@H]1C[C@H]3O`, the IC50 in the test on RAW264.7 turned out to be 3.5 µM; in the test on HL-60, 3.6 µM; with MCF7 it was 4.9 µM; with A549, 4.4 µM; in the test on SW480, 1.4 µM; with SMMC-7721, 4 µM.

In the case of `C=C1C(=O)[C@@]23[C@H](O)C[C@@H]4[C@@](C)(CO)CCC[C@@]4(C)[C@@H]2C[C@H](O)[C@@H]1[C@H]3OC(C)=O`, the IC50 is 16.5 µM with RAW264.7; above 10 µM with HL-60; above 10 µM in the test on MCF7; above 10 µM with A549; 8.6 µM in the test on SW480; above 10 µM in the test with SMMC-7721.

As to `C=C1C(=O)[C@@]23CC[C@@H]4[C@@](C)(CO)CCC[C@@]4(C)[C@@H]2C[C@H](O)[C@@H]1[C@H]3O`, the IC50 was 4.8 µM in the test with RAW264.7; 8.8 µM in the test on HL-60; above 10 µM in the test with MCF7; above 10 µM in the test with A549; 4 µM with SW480; 4 µM with SMMC-7721.

With `C=C1C(=O)[C@]23C[C@H]1C[C@H](OC(C)=O)[C@H]2[C@]1(C)[C@@H](OC(C)=O)C[C@H](O)C(C)(C)[C@H]1C(=O)[C@@H]3OC(C)=O` [ADENANTHIN], the IC50 with RAW264.7 was determined as 3.3 µM; in the test with HL-60, 3.6 µM; with MCF7, 2.8 µM; in the test with A549, 3.3 µM; in the test on SW480 it was 2 µM; in the test with SMMC-7721, 4 µM.

On to `C=C1C(=O)[C@@]23CC(=O)[C@@H]4C(C)(C)CCC[C@@]4(C)[C@@H]2[C@@H](O)C[C@@H]1[C@H]3O`, for which the IC50 in the test on RAW264.7 came out at 1.1 µM; in the test on HL-60, 3.1 µM; in the test on MCF7, 1.6 µM; with A549, 1 µM; with SW480 it was 1 µM; in the test on SMMC-7721 it was 0.8 µM.

`C=C1C(=O)[C@@]23[C@H](O)C[C@H]4[C@@](C)(CCC[C@]4(C)C=O)[C@@H]2C[C@H](O)[C@@H]1[C@H]3O` [MACROCALYXIN C]: the IC50 with RAW264.7 is 2.7 µM; in the test with HL-60, 3.7 µM; in the test with MCF7, 3.7 µM; in the test on A549, above 10 µM; in the test with SW480 it was 2.1 µM; in the test on SMMC-7721 it was 4 µM.

As to `C=C1C(=O)[C@@]23C[C@H](O)[C@@H]4C(C)(C)CCC[C@@]4(C)[C@@H]2[C@@H](O)C[C@@H]1[C@H]3O`, the IC50 was found to be 2.5 µM with RAW264.7; 4.8 µM in the test with HL-60; 3.7 µM in the test on MCF7; 5.1 µM with A549; 2.3 µM in the test on SW480; 5.1 µM in the test on SMMC-7721.

Take `C=C1C(=O)[C@@]23[C@H](O)C[C@@H]4[C@@](C)(CO)CCC[C@@]4(C)[C@@H]2CC[C@@H]1[C@H]3O` [EXCISANIN C]: the IC50 worked out at 1 µM with RAW264.7; 3 µM with HL-60; 1.6 µM in the test on MCF7; 2.1 µM in the test on A549; 1.3 µM in the test with SW480; 2.7 µM in the test on SMMC-7721.

With `C=C1C(=O)[C@]23[C@H](O)[C@H]1[C@@H](O)C[C@H]2[C@]1(C)CCC[C@](C)(CO)[C@H]1C[C@H]3OC(C)=O`, the half-inhibitory concentration (IC50) is 16.8 µM with RAW264.7; above 10 µM with HL-60; above 10 µM with MCF7; above 10 µM in the test with A549; 6.9 µM in the test with SW480; above 10 µM in the test with SMMC-7721.
